Laboratory results: ChEMBL document CHEMBL4842338, “System-oriented optimization of multi-target 2,6-diaminopurine derivatives: Easily accessible broad-spectrum antivirals active against flaviviruses, influenza virus and SARS-CoV-2” (Eur J Med Chem, 2021)
pIC50: −log10 of the molar value. Active and inactive are the calls of the source. No cut-off for these calls is given here.

What was measured:
Influenza A virus [1] = test: Antiviral activity against Influenza A Puerto Rico/8/34/H1N1 infected in human A549 cells assessed as reduction in viral protein expression at 20 uM treated for 1 hr during viral adsorption followed by staining with anti-Flu antibody observed at 24 hrs post infection by In-cell western assay; assay type: functional, organism-based; settings: A/Puerto Rico/8/1934(H1N1)
[2] = Inhibition of full length Dengue virus 2 NS5 RNA dependent RNA polymerase incubated for 10 mins by picogreen staining based fluorescent analysis (Rvb= 0.32+/-0.05 uM); parameters: species or system dengue virus type 2
Influenza A virus [3] = test: Antiviral activity against Influenza A/California/04/2009H1N1 infected in human A549 cells assessed as reduction in viral protein expression at 20 uM treated for 1 hr during viral adsorption followed by staining with anti-Flu antibody observed at 24 hrs post infection by In-cell western assay; assay type: functional, organism-based
Huh-7 = test: Effect on formation of DENV replication complex in human Huh-7 cells assessed as reduction in expression of NS3 at 50 uM measured after 8 to 24 hrs by DAPI staining based confocal microscopy analysis; assay type: functional, cell-based; settings: time 8-24 hrs
Procedure, shortened: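 Huh-7 cells (1 × 10⁴) on coverslips infected with DENV-2 (MOI 0.05), treated (100 or 50 μM as listed), fixed in 4% paraformaldehyde at 8, 12, 16, 24 h; anti-NS3/anti-NS5 with Alexa 488/568 secondaries, DAPI; confocal, 5 random fields at 40×; % positive cells; 2-way ANOVA with Dunnett.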

With `FC(F)(F)c1cccc(Nc2nc(NCCOc3ccccc3)nc3[nH]cnc23)c1` the Activity (Influenza A virus [1]) was “Active”, the pIC50 [2] was 4.36 and the Activity (Influenza A virus [3]) was “Active”. For the same compound, the Activity (Huh-7) was “Active”.
